Data published in ChEMBL document CHEMBL5696442, “Discovery of type II inhibitors of TGFβ-activated kinase 1 (TAK1) and mitogen-activated protein kinase kinase kinase kinase 2 (MAP4K2)” (J Med Chem, 2015).

Columns and labels:
[1] = target: Mitogen-activated protein kinase 8 (Homo sapiens, UniProt P45983); experiment: Inhibition of JNK1 Lys2 labeling site in human Huh-7 cell lysate at 1 uM by KiNativ Profiling analysis relative to control; assay type: subcellular
[2] = AUC last in Swiss albino mouse at 1 mg/kg, iv measured upto 24 hrs by LC/MS/MS analysis; assay type: ADME, organism-based; details: in vivo
In short: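 Male Swiss albino mice. […] Blood was taken into K2EDTA from three mice per time point, from 0 to 24 h. Plasma was precipitated with acetonitrile and analysed by LC/MS/MS (LLOQ 1.138 ng/mL).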

[3] = target: Proto-oncogene tyrosine-protein kinase Src (Homo sapiens, UniProt P12931); experiment: Inhibition of SRC ACT labeling site in human A-375 cells at 5 uM by KiNativ Profiling analysis relative to control; assay type: cell-based
[4] = target: T1, Ephrin type-B receptor 2 (Homo sapiens) (UniProt P29323); experiment: Inhibition of EphB2 ACT labeling site in human A-375 cells at 0.5 uM by KiNativ Profiling analysis relative to control; assay type: cell-based
T1 sequence (whole entry): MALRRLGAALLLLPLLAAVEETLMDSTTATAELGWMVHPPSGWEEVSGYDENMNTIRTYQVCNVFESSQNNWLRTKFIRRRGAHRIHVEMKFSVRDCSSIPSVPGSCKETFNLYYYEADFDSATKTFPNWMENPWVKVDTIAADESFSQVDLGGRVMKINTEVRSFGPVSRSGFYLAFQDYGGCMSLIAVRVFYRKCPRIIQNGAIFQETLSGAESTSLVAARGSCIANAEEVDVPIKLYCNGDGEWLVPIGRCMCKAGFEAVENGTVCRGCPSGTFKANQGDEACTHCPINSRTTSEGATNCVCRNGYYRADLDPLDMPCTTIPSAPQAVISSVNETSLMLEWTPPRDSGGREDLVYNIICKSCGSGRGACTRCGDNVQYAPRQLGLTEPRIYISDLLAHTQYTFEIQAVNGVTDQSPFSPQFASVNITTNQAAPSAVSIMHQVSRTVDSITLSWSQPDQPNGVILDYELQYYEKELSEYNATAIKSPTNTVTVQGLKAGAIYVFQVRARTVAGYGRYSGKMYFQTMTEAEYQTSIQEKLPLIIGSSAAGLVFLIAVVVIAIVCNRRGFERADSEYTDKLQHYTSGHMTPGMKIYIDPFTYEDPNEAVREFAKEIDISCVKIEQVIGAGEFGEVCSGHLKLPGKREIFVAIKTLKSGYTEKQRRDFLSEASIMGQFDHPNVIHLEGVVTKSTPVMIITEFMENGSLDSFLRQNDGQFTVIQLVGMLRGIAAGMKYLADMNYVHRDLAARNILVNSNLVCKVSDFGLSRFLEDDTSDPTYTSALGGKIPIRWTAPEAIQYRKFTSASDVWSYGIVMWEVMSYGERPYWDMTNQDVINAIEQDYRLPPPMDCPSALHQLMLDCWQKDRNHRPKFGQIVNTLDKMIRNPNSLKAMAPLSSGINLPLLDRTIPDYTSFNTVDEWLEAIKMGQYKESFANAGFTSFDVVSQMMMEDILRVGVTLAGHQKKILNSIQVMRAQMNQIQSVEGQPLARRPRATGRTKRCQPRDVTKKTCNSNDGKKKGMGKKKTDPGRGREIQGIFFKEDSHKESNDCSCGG
In short: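 Live A375 melanoma cells were treated with compound at 0.5 or 5 μM, then lysed. Lysates were labeled with a lysine-reactive ATP or ADP-biotin probe. The read-out was protection of each kinase probe-labeling site from labeling, relative to control.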

[5] = target: Serine/threonine-protein kinase 24 (Homo sapiens) (UniProt Q9Y6E0); experiment: Inhibition of MST3 ACT labeling site in human A-375 cells at 5 uM by KiNativ Profiling analysis relative to control; assay type: cell-based
[6] = target: Serine/threonine-protein kinase WNK1 (Homo sapiens) (UniProt Q9H4A3); experiment: Inhibition of Wnk1 Lys2 labeling site in human A-375 cells at 5 uM by KiNativ Profiling analysis relative to control; assay type: cell-based
Chain of Serine/threonine-protein kinase WNK1 (Homo sapiens) (Q9H4A3 whole entry, looked up): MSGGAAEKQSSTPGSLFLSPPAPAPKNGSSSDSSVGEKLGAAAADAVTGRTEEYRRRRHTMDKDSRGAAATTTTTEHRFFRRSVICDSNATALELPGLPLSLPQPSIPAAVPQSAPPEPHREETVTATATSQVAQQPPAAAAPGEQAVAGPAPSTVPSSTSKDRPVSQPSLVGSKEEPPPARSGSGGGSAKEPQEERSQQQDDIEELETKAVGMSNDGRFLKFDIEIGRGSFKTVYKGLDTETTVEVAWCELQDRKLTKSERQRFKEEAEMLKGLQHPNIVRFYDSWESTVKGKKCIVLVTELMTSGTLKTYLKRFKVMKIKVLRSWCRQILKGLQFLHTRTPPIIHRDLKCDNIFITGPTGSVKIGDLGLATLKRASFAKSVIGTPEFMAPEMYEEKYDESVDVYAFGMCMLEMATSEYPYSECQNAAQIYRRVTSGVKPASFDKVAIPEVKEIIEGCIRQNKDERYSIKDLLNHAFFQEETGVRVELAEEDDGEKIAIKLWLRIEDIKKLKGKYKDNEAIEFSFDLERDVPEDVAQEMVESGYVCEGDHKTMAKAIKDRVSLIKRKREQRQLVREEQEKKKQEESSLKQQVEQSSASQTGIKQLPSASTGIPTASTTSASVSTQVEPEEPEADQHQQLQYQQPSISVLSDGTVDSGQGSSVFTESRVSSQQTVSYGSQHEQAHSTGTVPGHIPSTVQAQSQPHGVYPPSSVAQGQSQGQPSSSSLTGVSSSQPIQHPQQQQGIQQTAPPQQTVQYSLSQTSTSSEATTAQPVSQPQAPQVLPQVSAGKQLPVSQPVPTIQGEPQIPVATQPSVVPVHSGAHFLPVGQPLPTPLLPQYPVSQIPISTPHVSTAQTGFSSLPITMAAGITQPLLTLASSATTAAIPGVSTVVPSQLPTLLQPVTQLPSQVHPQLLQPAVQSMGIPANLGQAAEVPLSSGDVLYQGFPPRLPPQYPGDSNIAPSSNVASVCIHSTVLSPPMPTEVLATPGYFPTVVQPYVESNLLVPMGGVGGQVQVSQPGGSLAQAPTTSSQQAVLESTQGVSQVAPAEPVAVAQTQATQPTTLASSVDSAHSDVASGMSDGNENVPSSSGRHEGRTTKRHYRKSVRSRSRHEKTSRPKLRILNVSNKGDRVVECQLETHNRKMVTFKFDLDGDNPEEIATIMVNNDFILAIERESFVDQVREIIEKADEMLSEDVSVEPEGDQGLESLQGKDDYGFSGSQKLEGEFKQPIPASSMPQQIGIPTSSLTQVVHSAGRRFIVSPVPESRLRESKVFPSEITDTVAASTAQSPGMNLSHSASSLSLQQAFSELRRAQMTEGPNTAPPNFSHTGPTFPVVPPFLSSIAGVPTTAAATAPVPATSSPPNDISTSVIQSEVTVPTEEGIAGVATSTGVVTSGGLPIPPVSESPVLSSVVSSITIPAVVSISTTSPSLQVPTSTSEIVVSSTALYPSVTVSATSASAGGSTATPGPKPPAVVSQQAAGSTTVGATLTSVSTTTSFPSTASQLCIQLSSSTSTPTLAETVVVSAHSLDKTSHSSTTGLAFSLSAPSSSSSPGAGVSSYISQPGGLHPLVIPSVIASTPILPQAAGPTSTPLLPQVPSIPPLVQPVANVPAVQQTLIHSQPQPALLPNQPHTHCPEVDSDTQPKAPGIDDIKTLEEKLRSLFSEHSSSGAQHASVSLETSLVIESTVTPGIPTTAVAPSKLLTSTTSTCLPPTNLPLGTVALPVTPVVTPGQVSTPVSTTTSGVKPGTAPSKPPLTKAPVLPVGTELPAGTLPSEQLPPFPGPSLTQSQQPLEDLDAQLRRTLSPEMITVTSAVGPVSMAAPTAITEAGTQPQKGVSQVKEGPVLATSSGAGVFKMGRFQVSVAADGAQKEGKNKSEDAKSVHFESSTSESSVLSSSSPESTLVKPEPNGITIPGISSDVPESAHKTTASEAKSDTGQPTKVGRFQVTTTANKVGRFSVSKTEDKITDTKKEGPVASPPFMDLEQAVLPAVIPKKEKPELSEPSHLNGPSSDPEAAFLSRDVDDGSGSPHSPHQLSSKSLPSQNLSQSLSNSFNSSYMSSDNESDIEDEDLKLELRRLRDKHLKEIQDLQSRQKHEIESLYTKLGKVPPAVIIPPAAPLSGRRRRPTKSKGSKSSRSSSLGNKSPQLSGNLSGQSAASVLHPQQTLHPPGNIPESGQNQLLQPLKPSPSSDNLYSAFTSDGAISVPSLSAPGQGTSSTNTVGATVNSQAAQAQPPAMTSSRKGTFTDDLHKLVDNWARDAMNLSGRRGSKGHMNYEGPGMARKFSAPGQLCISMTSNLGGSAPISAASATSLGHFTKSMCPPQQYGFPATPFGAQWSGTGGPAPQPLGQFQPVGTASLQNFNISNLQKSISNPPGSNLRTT

[7] = target: RAC-gamma serine/threonine-protein kinase (Homo sapiens) (UniProt Q9Y243); experiment: Inhibition of AKT3 ATP Loop labeling site in human A-375 cells at 0.5 uM by KiNativ Profiling analysis relative to control; assay type: cell-based
In short: (§1)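 Live A375 melanoma cells were treated with compound at 5 or 0.5 μM, then lysed. The lysates were labeled with a lysine-reactive ATP or ADP-biotin probe. Kinase protection from probe labeling was measured by KiNativ.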

[8] = target: T2, Aurora kinase C (Homo sapiens) (UniProt Q9UQB9); experiment: Inhibition of AurC ATP Loop labeling site in human A-375 cells at 0.5 uM by KiNativ Profiling analysis relative to control; assay type: cell-based; in short: as §1
T2 sequence (whole entry): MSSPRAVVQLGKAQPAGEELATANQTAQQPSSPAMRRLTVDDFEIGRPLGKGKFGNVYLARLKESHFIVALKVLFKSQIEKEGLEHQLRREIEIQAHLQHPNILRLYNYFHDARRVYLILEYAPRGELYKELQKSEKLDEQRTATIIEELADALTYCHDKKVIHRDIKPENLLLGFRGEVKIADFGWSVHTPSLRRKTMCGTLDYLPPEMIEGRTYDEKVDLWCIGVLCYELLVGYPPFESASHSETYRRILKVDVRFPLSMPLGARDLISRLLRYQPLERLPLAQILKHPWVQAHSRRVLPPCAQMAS

[9] = target: Serine/threonine-protein kinase 10 (Homo sapiens) (UniProt O94804); experiment: Inhibition of LOK Lys1 labeling site harbouring NKETGALAAAKVIETK in human A-375 cells at 0.5 uM by KiNativ Profiling analysis relative to control; assay type: cell-based
[10] = target: Serine/threonine-protein kinase 25 (Homo sapiens) (UniProt O00506); experiment: Inhibition of YSK1 ACT labeling site in human A-375 cells at 0.5 uM by KiNativ Profiling analysis relative to control; assay type: cell-based
[11] = target: Serine/threonine-protein kinase WNK2 (Homo sapiens) (UniProt Q9Y3S1); experiment: Inhibition of Wnk2 ACT labeling site in human A-375 cells at 0.5 uM by KiNativ Profiling analysis relative to control; assay type: cell-based
Chain of Serine/threonine-protein kinase WNK2 (Homo sapiens) (Q9Y3S1 whole entry): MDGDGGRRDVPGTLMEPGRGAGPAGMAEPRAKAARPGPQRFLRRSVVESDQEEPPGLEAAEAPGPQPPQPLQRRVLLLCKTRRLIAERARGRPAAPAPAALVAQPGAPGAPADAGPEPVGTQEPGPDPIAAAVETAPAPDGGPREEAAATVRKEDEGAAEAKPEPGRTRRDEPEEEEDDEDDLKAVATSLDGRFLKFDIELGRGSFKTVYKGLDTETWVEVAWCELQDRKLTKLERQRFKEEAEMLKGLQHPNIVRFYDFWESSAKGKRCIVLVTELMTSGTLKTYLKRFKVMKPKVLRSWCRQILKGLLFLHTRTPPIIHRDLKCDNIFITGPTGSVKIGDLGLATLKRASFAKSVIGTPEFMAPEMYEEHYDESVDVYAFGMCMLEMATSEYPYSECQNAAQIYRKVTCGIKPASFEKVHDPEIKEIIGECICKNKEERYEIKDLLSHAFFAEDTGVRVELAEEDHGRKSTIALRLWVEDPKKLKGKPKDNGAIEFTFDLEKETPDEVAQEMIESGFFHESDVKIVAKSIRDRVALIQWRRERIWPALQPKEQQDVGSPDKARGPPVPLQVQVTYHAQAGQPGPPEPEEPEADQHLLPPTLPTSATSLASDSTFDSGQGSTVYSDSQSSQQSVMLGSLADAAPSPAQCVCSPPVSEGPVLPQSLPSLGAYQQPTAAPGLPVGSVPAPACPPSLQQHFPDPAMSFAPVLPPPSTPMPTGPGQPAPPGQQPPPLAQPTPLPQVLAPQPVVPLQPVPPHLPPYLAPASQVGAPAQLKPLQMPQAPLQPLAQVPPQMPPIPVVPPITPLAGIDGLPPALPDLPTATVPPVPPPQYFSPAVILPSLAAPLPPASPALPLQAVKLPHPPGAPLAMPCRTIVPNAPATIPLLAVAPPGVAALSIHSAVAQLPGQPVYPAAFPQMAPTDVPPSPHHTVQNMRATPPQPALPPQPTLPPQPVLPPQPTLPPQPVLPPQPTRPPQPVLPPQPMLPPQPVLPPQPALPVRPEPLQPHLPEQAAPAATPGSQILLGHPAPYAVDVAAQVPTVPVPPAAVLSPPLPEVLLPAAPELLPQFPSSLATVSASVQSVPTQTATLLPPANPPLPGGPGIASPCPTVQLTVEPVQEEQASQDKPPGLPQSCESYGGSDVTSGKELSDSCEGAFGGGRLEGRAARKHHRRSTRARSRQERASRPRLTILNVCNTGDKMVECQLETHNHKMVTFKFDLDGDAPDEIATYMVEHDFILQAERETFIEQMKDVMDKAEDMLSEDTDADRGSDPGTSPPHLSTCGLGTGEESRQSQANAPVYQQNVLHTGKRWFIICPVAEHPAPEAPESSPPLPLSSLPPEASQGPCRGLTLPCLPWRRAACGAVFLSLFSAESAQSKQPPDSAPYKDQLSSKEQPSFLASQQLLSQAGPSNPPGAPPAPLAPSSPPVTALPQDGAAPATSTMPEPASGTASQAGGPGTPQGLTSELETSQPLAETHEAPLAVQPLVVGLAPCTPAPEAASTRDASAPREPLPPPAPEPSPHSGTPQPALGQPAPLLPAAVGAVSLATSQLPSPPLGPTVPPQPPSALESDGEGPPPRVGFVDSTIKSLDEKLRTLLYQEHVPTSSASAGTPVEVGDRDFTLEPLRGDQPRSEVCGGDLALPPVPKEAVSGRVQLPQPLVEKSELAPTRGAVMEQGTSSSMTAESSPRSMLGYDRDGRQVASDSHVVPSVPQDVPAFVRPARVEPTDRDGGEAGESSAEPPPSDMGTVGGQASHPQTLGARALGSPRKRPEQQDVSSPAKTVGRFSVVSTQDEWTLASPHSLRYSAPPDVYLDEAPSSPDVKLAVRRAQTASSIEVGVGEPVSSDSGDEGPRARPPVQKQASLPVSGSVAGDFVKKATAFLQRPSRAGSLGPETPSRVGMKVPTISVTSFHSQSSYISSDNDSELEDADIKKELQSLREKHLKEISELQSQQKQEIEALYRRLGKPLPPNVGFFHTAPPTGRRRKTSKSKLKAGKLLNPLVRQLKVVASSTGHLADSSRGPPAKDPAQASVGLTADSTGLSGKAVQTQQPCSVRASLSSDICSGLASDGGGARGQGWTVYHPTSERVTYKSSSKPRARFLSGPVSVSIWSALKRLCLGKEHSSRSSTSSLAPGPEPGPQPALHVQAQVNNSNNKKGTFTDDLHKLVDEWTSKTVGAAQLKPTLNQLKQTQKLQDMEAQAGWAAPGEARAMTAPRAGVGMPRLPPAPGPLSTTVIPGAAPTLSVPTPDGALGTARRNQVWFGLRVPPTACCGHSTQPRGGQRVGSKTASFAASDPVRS

[12] = target: TRAF2 and NCK-interacting protein kinase (Homo sapiens) (UniProt Q9UKE5); experiment: Inhibition of ZC2/TNIK Lys2 labeling site in human A-375 cells at 0.5 uM by KiNativ Profiling analysis relative to control; assay type: cell-based
[13] = target: Activated CDC42 kinase 1 (Homo sapiens) (UniProt Q07912); experiment: Inhibition of ACK Lys1 labeling site in human A-375 cells at 0.05 uM by KiNativ Profiling analysis relative to control; assay type: cell-based
[14] = target: Cyclin-dependent kinase 9 (Homo sapiens) (UniProt P50750); experiment: Inhibition of CDK9 Lys2 labeling site in human A-375 cells at 0.05 uM by KiNativ Profiling analysis relative to control; assay type: cell-based
[15] = target: Ribosomal protein S6 kinase alpha-1 (Homo sapiens) (UniProt Q15418); experiment: Inhibition of RSK1 Protein Kinase Domain in human A-375 cells at 0.05 uM by KiNativ Profiling analysis relative to control; assay type: cell-based
[16] = target: Serine/threonine-protein kinase WNK2 (Homo sapiens) (UniProt Q9Y3S1); experiment: Inhibition of Wnk2 ACT labeling site in human A-375 cells at 0.05 uM by KiNativ Profiling analysis relative to control; assay type: cell-based

Chain of Mitogen-activated protein kinase 8 (P45983 whole entry): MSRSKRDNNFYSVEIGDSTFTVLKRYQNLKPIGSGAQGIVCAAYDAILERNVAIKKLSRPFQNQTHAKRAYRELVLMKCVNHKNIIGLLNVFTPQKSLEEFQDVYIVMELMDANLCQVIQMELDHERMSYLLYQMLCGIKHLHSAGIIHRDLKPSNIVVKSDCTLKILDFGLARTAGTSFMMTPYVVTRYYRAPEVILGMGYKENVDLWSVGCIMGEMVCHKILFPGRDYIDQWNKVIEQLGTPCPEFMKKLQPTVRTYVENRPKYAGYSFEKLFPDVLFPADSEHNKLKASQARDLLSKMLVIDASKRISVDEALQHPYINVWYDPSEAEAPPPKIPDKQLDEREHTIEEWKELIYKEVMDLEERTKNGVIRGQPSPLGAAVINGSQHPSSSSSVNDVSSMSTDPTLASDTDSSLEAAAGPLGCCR

SMILES	inhibition [1]	AUClast [2]	inhibition [3]	inhibition [4]	inhibition [5]	inhibition [6]	inhibition [7]	inhibition [8]	inhibition [9]	inhibition [10]	inhibition [11]	inhibition [12]	inhibition [13]	inhibition [14]	inhibition [15]	inhibition [16]
CNc1cc(Oc2cc(C(=O)Nc3cc(N4CCN(C)CC4)cc(C(F)(F)F)c3)ccc2C)ncn1	7%															
CCN1CCN(Cc2ccc(NC(=O)c3ccc(C)c(Oc4ccnc5[nH]ccc45)c3)cc2C(F)(F)F)CC1		195 ng·h/mL	89.6%	-2.2%	35.1%	-5.5%	-1.8%	31.2%	74.7%	31.3%	3.9%	70.8%	15.6%	15.4%	-4.7%	10.3%
CNc1cc(Oc2cc(C(=O)Nc3cc(-n4cnc(C)c4)cc(C(F)(F)F)c3)ccc2C)ncn1	18.4%															
CCN1CCN(Cc2ccc(NC(=O)c3ccc(C)c(/C=C/c4cnc5[nH]ccc5c4OC)c3)cc2C(F)(F)F)CC1		403 ng·h/mL	> 99%	55.5%	13.7%	14.3%	25.1%	30.2%	61.8%	18.3%	6.9%	48.1%	34.3%	10.7%	1.4%	10.1%
